Measurements gathered from unrelated publications.
Target: Serine/threonine-protein kinase Nek6 (NEK6, Homo sapiens, UniProt Q9HC98)

CN(c1ncccc1CNc1nc(Nc2ccc3c(c2)CC(=O)N3)ncc1C(F)(F)F)S(C)(=O)=O
inhibition (enzyme activity, inhibitor; 1 µM): 11.8%

O=C1Nc2ccc(Cl)cc2C1=Cc1cc(Cl)c(O)c(Cl)c1
remaining signal (cell-free assay; 0.5 µM): 104%

COc1cc2ncnc(Nc3ccc(Oc4ccccc4)c(C)c3C)c2cc1OC
inhibition (enzyme activity, inhibitor; 1 µM): 8%

C[C@H](c1ccnc(Nc2nc3ccc(-c4cc(N(C)C)ncn4)cc3[nH]2)c1)N1CCN(C(=O)CC(F)(F)F)CC1
remaining binding (cell-free assay, competition with immobilised ligand; 0.1 µM): 83%

CC/C(=N\NC(=O)NCc1cccc(O)c1)c1ccc(O)c(C)c1O
inhibition (enzyme activity, inhibitor; 0.1 µM): 0.2%

FC(F)(F)Oc1cccc(-c2cnc3ccc(-c4ccncc4)nn23)c1
activity vs control (enzyme activity, inhibitor, radiometric; 5 µM): 93%

Cn1cc(Cl)c2c(Oc3c(F)cc(Nc4cc(Cl)nc(N)n4)cc3F)ccnc21
remaining binding (cell-free assay, competition with immobilised ligand; 0.1 µM): 100%

COc1cc(/C=C/C(=O)CC(=O)/C=C/c2ccc(O)c(OC)c2)ccc1O
activity vs control (enzyme activity, inhibitor; 1 µM): 97%

CCN(CC)CCNC(=O)c1c(C)[nH]c(/C=C2\C(=O)Nc3ccc(F)cc32)c1C
inhibition (enzyme activity, inhibitor; 10 µM): -9%

CO[C@@H](C)c1c(Nc2ccc([C@H](N(C)C(=O)C3CCS(=O)(=O)CC3)C(F)(F)F)cc2)cnc2cc(Cl)nn12
remaining binding (cell-free assay, competition with immobilised ligand; 1 µM): 97%

Cc1ccc(NC(=O)c2ccc(C)c(C(F)(F)F)c2)cc1C#Cc1nn(C2CCC(O)CC2)c2ncnc(N)c12 (centres unmarked)
remaining signal (cell-free assay; 10 µM): 98%

CCCCN(CCCC)C(=O)CN1C[C@H](c2cc(OC)c3c(c2)OCO3)[C@@H](C(=O)O)[C@@H]1CC(C)(C)CCC
remaining binding (cell-free assay, competition with immobilised ligand; 1 µM): 100%

CNC(=O)c1cc(Oc2ccc(NC(=O)Nc3ccc(Cl)c(C(F)(F)F)c3)cc2)ccn1
inhibition (enzyme activity, inhibitor; 10 µM): -16%

O=C1NC(=O)c2cc(Nc3ccc(F)cc3)c(Nc3ccc(F)cc3)cc21
remaining signal (cell-free assay; 0.5 µM): 109%
